Four molecules from the M2OR odorant receptor database can be followed below.

Common to all, as to details: stereoisomer not certain
Assay [1] concerns the target T1, OR52N4 (Homo sapiens) (UniProt Q8NGI2).
T1 sequence (whole entry): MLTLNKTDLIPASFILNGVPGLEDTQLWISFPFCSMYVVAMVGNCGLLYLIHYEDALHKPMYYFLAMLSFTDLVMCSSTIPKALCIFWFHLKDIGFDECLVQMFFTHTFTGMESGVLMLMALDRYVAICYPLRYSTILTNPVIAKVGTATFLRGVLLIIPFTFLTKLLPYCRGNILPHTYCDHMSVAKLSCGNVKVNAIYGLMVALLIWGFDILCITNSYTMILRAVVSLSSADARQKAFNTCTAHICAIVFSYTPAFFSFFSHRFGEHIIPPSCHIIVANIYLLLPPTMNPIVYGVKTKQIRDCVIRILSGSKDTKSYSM
In outline:
(§1)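 Transient luciferase assays in mammalian cell lines were common, though methods varied by source. The values come from published papers and their supplementary material, with extra details from the original authors when needed. Responsive refers to a measured signal the original authors judged statistically different from baseline, and non-responsive (inactive) to the remainder.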

The target in assay [2] is T2, OR52N5 (Homo sapiens) (UniProt Q8NH56).
T2 sequence (whole entry): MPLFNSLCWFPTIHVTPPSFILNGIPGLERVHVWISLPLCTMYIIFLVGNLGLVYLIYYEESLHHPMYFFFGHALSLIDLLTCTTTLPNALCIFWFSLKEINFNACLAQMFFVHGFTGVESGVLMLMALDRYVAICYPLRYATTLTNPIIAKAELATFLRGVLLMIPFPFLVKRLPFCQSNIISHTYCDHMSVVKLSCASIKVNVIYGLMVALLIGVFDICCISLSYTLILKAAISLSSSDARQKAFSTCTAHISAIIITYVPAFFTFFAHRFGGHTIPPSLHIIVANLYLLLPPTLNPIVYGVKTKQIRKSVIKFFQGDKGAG
In outline: as §1

Assay [3] addresses T3, OR52R1 (Homo sapiens) (UniProt Q8NGF1).
T3 sequence (whole entry): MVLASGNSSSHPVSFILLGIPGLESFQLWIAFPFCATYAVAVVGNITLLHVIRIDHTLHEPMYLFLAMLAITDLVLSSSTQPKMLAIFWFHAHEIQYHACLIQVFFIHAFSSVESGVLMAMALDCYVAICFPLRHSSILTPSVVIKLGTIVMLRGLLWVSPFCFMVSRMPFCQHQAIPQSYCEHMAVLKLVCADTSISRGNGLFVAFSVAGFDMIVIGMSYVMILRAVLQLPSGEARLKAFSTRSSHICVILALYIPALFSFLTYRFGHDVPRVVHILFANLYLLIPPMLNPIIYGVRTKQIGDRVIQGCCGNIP
In outline: as §1

Assay [4] addresses T4, OR52W1 (Homo sapiens) (UniProt Q6IF63).
T4 sequence (whole entry): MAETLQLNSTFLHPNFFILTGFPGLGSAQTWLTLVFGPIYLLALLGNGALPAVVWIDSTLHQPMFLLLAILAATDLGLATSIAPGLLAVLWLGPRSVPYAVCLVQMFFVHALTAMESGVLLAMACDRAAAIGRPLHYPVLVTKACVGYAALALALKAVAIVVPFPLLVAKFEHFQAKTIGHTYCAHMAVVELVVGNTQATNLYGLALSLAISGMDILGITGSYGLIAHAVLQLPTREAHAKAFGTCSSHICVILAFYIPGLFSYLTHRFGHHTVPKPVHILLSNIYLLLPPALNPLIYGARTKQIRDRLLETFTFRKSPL
A digest of the protocol:
as §1

Assay [5] deals with T5, OR56A1 (Homo sapiens) (UniProt Q8NGH5).
T5 sequence (whole entry): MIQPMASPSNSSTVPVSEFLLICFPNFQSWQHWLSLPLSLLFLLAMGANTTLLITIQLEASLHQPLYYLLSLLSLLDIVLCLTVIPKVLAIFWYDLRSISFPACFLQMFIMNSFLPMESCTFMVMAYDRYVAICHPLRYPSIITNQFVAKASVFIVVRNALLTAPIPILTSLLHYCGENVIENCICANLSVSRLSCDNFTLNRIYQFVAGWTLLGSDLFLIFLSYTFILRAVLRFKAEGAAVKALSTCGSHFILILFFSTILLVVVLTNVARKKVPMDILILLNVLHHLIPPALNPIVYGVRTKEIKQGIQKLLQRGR
A digest of the protocol: as §1

Assay [6] addresses T6, OR56A3 (Homo sapiens) (UniProt Q8NH54).
T6 sequence (whole entry): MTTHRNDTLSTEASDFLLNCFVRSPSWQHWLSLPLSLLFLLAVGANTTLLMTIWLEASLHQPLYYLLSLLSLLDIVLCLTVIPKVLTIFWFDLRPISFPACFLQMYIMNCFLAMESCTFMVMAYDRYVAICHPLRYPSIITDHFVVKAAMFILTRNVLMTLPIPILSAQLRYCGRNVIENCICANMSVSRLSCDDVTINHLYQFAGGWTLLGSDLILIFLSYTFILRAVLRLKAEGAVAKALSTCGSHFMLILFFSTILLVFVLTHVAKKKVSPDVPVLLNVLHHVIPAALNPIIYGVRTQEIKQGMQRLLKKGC
In outline:
as §1

In assay [7] the target is T7, OR56A4 (Homo sapiens) (UniProt Q8NGH8).
T7 sequence (whole entry): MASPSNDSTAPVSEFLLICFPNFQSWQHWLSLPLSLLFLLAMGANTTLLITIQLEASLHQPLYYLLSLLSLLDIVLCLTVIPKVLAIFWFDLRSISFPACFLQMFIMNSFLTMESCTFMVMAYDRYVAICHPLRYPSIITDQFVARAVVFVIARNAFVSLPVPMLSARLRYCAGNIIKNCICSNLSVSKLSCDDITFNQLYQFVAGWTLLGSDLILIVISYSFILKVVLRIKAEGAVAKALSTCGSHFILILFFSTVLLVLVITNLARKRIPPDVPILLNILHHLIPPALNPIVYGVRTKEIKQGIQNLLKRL
In outline: as §1

The target of assay [8] is T8, OR56A5 (Homo sapiens) (UniProt P0C7T3).
T8 sequence (whole entry): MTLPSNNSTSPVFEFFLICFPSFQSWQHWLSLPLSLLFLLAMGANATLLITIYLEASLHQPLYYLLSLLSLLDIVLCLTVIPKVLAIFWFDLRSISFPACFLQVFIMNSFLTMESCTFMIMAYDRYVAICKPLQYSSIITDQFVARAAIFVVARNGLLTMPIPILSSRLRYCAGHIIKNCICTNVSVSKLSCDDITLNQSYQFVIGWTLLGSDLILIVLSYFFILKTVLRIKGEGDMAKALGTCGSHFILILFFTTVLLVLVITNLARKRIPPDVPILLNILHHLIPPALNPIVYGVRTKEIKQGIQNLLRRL
In outline: as §1

In assay [9] the target is T9, OR56B1 (Homo sapiens) (UniProt Q8NGI3).
T9 sequence (whole entry): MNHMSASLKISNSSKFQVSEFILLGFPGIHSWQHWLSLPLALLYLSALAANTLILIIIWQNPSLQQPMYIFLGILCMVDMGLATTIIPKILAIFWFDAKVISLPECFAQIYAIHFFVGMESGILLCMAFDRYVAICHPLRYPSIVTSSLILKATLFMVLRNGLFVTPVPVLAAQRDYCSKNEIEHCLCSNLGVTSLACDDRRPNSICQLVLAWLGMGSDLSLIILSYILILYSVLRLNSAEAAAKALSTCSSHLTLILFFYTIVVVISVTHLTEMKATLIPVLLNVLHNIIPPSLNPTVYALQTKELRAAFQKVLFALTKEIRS
A digest of the protocol:
as §1

The target of assay [10] is T10, OR56B4 (Homo sapiens) (UniProt Q8NH76).
T10 sequence (whole entry): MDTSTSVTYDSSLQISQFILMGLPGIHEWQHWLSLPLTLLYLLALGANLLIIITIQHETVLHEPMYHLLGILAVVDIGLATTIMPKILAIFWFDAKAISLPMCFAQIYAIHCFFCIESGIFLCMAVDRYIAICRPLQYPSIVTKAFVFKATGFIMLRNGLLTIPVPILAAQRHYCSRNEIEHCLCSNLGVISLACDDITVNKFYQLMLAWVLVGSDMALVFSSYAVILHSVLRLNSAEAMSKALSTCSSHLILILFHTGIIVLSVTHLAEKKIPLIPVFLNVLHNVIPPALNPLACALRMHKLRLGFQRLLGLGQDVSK
A digest of the protocol:
as §1

The target of assay [11] is T11, OR5A1 (Homo sapiens) (UniProt Q8NGJ0).
T11 sequence (whole entry): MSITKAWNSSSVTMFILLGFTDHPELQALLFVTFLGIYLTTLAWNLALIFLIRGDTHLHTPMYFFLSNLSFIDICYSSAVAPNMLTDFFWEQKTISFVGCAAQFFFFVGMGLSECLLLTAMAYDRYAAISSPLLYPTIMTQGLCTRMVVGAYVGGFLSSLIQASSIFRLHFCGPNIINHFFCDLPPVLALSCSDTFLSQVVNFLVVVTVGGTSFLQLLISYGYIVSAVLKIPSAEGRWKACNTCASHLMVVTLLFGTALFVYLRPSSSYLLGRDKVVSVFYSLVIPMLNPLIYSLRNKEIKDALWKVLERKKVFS
In outline: as §1

The target of assay [12] is T12, OR5A2 (Homo sapiens) (UniProt Q8NGI9).
T12 sequence (whole entry): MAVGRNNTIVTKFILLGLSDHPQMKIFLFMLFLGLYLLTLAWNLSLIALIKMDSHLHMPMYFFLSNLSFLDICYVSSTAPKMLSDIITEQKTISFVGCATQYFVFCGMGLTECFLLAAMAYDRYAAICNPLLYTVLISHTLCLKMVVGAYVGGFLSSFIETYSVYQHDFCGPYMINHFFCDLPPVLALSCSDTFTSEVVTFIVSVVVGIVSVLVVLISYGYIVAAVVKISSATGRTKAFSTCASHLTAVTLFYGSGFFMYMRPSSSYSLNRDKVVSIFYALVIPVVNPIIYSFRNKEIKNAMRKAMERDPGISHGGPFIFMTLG
In outline:
as §1

Assay [13] deals with T13, OR5AC2 (Homo sapiens) (UniProt Q9NZP5).
T13 sequence (whole entry): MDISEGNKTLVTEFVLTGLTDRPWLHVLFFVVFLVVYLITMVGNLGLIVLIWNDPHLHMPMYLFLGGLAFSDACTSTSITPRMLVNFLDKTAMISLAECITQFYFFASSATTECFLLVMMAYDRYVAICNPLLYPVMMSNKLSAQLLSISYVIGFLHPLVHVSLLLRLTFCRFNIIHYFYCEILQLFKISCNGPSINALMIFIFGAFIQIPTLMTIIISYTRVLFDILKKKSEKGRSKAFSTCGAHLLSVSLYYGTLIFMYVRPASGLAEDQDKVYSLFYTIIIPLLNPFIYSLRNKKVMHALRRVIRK
A digest of the protocol: as §1

Assay [14] concerns the target T14, OR5AK2 (Homo sapiens) (UniProt Q8NH90).
T14 sequence (whole entry): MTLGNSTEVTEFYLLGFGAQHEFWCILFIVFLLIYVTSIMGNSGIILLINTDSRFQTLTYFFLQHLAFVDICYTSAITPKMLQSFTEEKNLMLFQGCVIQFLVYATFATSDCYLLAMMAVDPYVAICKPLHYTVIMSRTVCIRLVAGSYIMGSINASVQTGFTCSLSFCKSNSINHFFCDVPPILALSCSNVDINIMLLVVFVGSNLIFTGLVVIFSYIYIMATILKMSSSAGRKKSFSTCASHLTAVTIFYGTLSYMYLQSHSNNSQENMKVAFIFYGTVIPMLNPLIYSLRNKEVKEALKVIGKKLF
A digest of the protocol:
as §1

For assay [15], the target named is T15, OR5AN1 (Homo sapiens) (UniProt Q8NGI8).
T15 sequence (whole entry): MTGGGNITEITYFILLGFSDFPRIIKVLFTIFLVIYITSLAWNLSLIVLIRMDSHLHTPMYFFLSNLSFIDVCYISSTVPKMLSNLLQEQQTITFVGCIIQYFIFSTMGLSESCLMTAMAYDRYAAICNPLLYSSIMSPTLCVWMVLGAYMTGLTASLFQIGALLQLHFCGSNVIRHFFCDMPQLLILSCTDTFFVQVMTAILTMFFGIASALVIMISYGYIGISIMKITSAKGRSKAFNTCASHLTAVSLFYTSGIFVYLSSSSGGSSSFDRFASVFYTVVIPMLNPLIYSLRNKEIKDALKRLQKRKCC
A digest of the protocol:
as §1

In assay [16] the target is T16, OR5AP2 (Homo sapiens) (UniProt Q8NGF4).
T16 sequence (whole entry): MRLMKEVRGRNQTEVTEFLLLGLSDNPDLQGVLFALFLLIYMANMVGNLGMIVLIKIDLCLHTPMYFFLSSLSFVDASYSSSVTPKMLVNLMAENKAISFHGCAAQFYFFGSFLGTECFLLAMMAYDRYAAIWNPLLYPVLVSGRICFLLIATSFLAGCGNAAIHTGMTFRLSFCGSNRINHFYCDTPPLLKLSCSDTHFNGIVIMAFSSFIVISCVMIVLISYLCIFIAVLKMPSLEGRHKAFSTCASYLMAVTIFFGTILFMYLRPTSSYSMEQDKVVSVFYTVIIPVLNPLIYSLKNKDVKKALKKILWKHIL
In outline:
as §1

SMILES strings stand for the structures.

Take `CCCCCC(=O)C(C)C(C)=O` (centres undefined): the “odorant receptor agonist call” value in [1], in assay [2], in assay [3], in assay [4], in assay [5] and in assay [6] was “inactive” throughout. The “odorant receptor agonist call” value in assay [7], in [8], in assay [9], in assay [10], in assay [11] and in assay [12] was “inactive” in each case. For the same molecule, the “odorant receptor agonist call” value in [13], in assay [14], in assay [15] and in assay [16] was “inactive” throughout.
Consider `COc1ccc(C)cc1`, for which the “odorant receptor agonist call” value in assay [13] is “inactive”.
The same measure, in the same setting: next, `CCCCCC1COCCC1OC(C)=O` (centres undefined): “inactive”.
As for `CCCCC(S)C(C)CO` (centres undefined), the “odorant receptor agonist call” value in assay [1], in assay [3], in assay [4], in [5], in [6] and in assay [7] was “inactive” throughout. For the same molecule, the “odorant receptor agonist call” value in assay [8], in assay [9], in assay [11], in assay [12], in assay [13] and in [14] was “inactive” throughout. Besides, the “odorant receptor agonist call” value in assay [15] and in [16] was “inactive” each time. Also, the “odorant receptor agonist call” value in assay [2] and in assay [10] was “active” throughout.
